Calls of active or inactive are those of the source.
Experiments:
[1] = test system: Rattus norvegicus; test: Anticonvulsant activity in Sprague-Dawley rat model of maximal electroshock-induced seizure assessed as suppression of tonic hind limb extension at 30 mg/kg, po measured at 4 hrs post dose; type: functional, organism-based
Procedure, shortened: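 Rats given 30 mg/kg p.o. and tested by maximal electroshock at 150 mA. Scored as number protected / number tested (4 per group) at 0.25, 0.5, 1, 2 and 4 h after dosing.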

[2] = test system: Astrocyte; test: Cytotoxicity against mouse astrocytes at 10 to 200 uM after 24 hrs by neutral red staining based microscopic analysis; type: cell-based
Procedure, shortened: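 Mouse astrocyte line seeded at 1×10^4 per well, treated 24 h later with 10–200 µM for 24 h. Medium then replaced with neutral red (4 µg ml⁻¹) in EMEM with 5% FBS for 3 h. Cells washed, dye extracted in ethanol/water/acetic acid, A540 read. Cytotoxicity (%) = (1 − sample A540/control A540) × 100.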

[3] = Neurotoxicity in Sprague-Dawley rat at 30 mg/kg, ip measured after 1 hr by rotarod test; type: toxicity, organism-based; conditions: in vivo
Procedure, shortened: (§1)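 Rat neurotoxicity after i.p. or p.o. dosing was scored as animals impaired / animals tested at each time point. For p.o. dosing, TD50 was obtained by probit analysis.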

[4] = test system: Mus musculus; test: Anticonvulsant activity in ip dosed CF-1 mouse model of maximal electroshock-induced seizure assessed as suppression of tonic hind limb extension; type: functional; conditions: CF-1, ip
[5] = Neurotoxicity in Sprague-Dawley rat at 30 mg/kg, ip measured after 0.5 hrs by rotarod test; type: toxicity, organism-based; conditions: in vivo; procedure, shortened: as §1
[6] = Neurotoxicity in Sprague-Dawley rat at 300 mg/kg, ip measured after 1 hr by rotarod test; type: toxicity, organism-based; conditions: in vivo; procedure, shortened: as §1
[7] = Neurotoxicity in Sprague-Dawley rat at 300 mg/kg, ip measured after 0.5 hrs by rotarod test; type: toxicity, organism-based; conditions: in vivo; procedure, shortened: as §1
[8] = test system: Rattus norvegicus; test: Anticonvulsant activity in hippocampal kindling Sprague-Dawley rat model assessed as after discharge time at 50 mg/kg, ip administered as single dose measured after 15 mins; type: functional
Procedure, shortened: (§2)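 Rats implanted with a hippocampal electrode and kindled with suprathreshold trains (200 µA, 10 s, 50 Hz) every 30 min for 6 h on alternate days until fully kindled. One week later they received a single i.p. dose. Seizure score (Racine scale) and afterdischarge duration were recorded at 0–135 min and compared with the control stimulus given 15 min before dosing; each animal served as its own control. Values are mean ± SEM.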

[9] = test system: Rattus norvegicus; test: Anticonvulsant activity in hippocampal kindling Sprague-Dawley rat model assessed as after discharge time at 50 mg/kg, ip administered as single dose measured after 105 mins; type: functional; procedure, shortened: as §2

Compound	Activity [1]	Activity [2]	Activity [3]	ED50 [4]	Activity [5]	Activity [6]	Activity [7]	Time [8]	Time [9]
CCC(O)CNC(=O)COc1c(C)cccc1C (centres undefined)	inactive								
Cc1cccc(C)c1OCC(=O)N[C@H](C)CO		Non-Toxic	Non-Toxic	97.9 mg/kg	Non-Toxic	Toxic	Toxic	71 s	77 s

From ChEMBL document CHEMBL4368872, “Synthesis and anticonvulsant activity of phenoxyacetyl derivatives of amines, including aminoalkanols and amino acids” (Medchemcomm, 2018)
